The source made the active and inactive calls. The rule behind the calls is not given here.
Experiments:
[1] = tested on: HL-60; experiment: Cytotoxicity against human HL60 cells assessed as reduction of cell viability at 100 uM after 24 hrs by trypan blue dye exclusion test; format: cell-based; conditions: hl-60, 24 h
Procedure, shortened: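 HL60 cells at 1.0 × 10⁶/well exposed to compound (100 μM, 1% DMSO final) for 24 h at 37 °C, 5% CO2. Cells pelleted and resuspended in PBS(−). Viable cells counted by trypan blue exclusion on an automated counter.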

[2] = tested on: Liver microsome; experiment: Antioxidant activity against tert-butylhydroperoxide-induced lipid peroxidation in rat liver microsomes after 20 mins by TBARS method; format: functional
Procedure, shortened: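 Kept on ice, then peroxidation started with tert-butylhydroperoxide (1 mM) and run 37 °C, 20 min. Stopped with BHT, then TCA/TBA at 85 °C for 20 min. TBARS read as A535−A600. IC50 is the mean of 3 independent trials.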

[3] = tested on: Radical scavenging activity; experiment: Antioxidant activity assessed as DPPH free radical scavenging activity by spectroscopic analysis; format: functional
[4] = tested on: HL-60; experiment: Antioxidant activity in human HL60 cells assessed as reduction of H2O2-induced intracellular oxidative stress at 10 uM after 1 hr using DCFH-DA by FACS analysis; format: functional, cell-based
Procedure, shortened: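 HL60 cells (RPMI-1640, 5% heat-inactivated FBS, 37 °C, 5% CO2) at 1.0 × 10⁶/well loaded with DCFH-DA (10 μM, 15 min), washed, then pretreated 1 h with compound (10 μM, 1% DMSO final). H2O2 (200 μM) added for 1 h; water for controls. Fluorescence (ex 488/em 530 nm) measured by flow cytometry on about 10,000 cells per sample.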

[5] = Octanol-water partition coefficient, logKOW of the compound; format: physicochemical; conditions: read-out: log KOW

Row | IC50 [2] [µM] | logP [5] | Compound | Activity [1] | Activity [3] [×10³ /M/s] | Activity [4]
1 | > 300 | 0.44 | CC(=O)CC1(O)C(=O)Nc2ccc(O)cc21 (stereo not given) | Non-toxic | 0.74 | inactive
2 | 75 | 2.55 | O=C(CC1(O)C(=O)Nc2ccc(O)cc21)c1ccc(Br)cc1 (stereo not given) | Toxic | 1.2 | Active
3 | 160 | 2.2 | Cc1ccc(C(=O)CC2(O)C(=O)Nc3ccc(O)cc32)cc1 (stereo not given) | Non-toxic | 1.8 | Active
4 | > 300 | – | Oc1nc(O)c2nc(O)[nH]c2n1 [URIC ACID] | – | 0.63 | inactive
5 | 120 | 2.45 | O=C(CC1(O)C(=O)Nc2ccc(O)cc21)c1ccc(Cl)cc1 (stereo not given) | Toxic | 2.4 | Active
6 | 95 | 1.93 | O=C(CC1(O)C(=O)Nc2ccc(O)cc21)c1ccc(F)cc1 (stereo not given) | Toxic | 1.5 | Active
7 | 240 | 1.07 | O=C(CC1(O)C(=O)Nc2ccc(O)cc21)c1ccccc1 (stereo not given) | Non-toxic | 1.9 | Active
8 | 80 | 2.89 | O=C(CC1(O)C(=O)Nc2ccc(O)cc21)c1ccc(C(F)(F)F)cc1 (stereo not given) | – | 1.6 | Active
9 | 150 | 1.91 | N#Cc1ccc(C(=O)CC2(O)C(=O)Nc3ccc(O)cc32)cc1 (stereo not given) | Toxic | 1.7 | Active
10 | 55 | 2.81 | O=C(CC1(O)C(=O)Nc2ccc(O)cc21)c1ccc(I)cc1 (stereo not given) | – | 2.2 | Active
11 | 40 | 1.85 | O=C(CC1(O)C(=O)Nc2ccc(O)cc21)c1ccc([N+](=O)[O-])cc1 (stereo not given) | – | 2.5 | Active
12 | 225 | 1.74 | COc1ccc(C(=O)CC2(O)C(=O)Nc3ccc(O)cc32)cc1 (stereo not given) | Non-toxic | 1.5 | Active
13 | 300 | 0.7 | O=C1Cc2cc(O)ccc2N1 | Non-toxic | 9.2 | Active

— ChEMBL document CHEMBL3091393, “Antioxidant activities of 5-hydroxyoxindole and its 3-hydroxy-3-phenacyl derivatives: the suppression of lipid peroxidation and intracellular oxidative stress” (Bioorg Med Chem, 2013)
